RGS4 act: RGS4 potentiators or activators, primary screen, cell-based, HEK293 M3R inducible RGS4, calcium flux | carbachol calcium flux Fluo4; active compounds read low | B-score at 10 µM | 310,000 tested, 0.92% active | AID 463111, 2010;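 active means B-score of the integrated calcium signal more than 4 SD below the library mean, with starting fluorescence not abnormally high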;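 further: negative B-score means reduced calcium response which marks RGS4 activation or potentiation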
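System: HEK293 FlpIn-TREx cells, stable M3R, doxycycline-inducible RGS4. Timing: overnight RGS4 induction, 30 min dye load 37 °C, 20 min compound RT. Also added: carbachol, ECmax concentration. Measured by: Fluo4 fluorescence kinetic imaging of calcium. Evaluation: integrated calcium ratio converted to B score.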
MrgX1 antagonist: antagonists of human MrgX1 receptor, primary screen, HEK293 cells, Fluo-4 calcium flux; Mas-related G-protein coupled receptor member X1 (Homo sapiens), Q96LB2; BAM8-22 antagonism; active compounds read low; B-score at 10 µM; 310,000 tested, 1.3% active; AID 588676, 2011;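 active means calcium-response B-score plate-corrected more than 3 library SD below zero, starting fluorescence within 5 deviations, no agonist response on first addition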;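 further: peak minus trough fluorescence over baseline after final BAM8-22 challenge near maximal dose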
Target sequence (Q96LB2 whole entry, looked up): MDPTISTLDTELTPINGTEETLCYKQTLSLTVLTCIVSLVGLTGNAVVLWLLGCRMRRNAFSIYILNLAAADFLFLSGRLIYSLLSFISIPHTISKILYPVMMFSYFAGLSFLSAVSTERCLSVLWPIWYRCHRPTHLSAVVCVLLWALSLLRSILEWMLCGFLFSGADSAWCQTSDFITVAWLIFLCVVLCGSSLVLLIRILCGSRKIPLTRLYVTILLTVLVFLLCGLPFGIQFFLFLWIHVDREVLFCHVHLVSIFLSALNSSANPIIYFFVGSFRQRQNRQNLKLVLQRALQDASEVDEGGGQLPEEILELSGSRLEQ
RGS4 block: RGS4 inhibitors, primary screen, cell-based, HEK293 M3R inducible RGS4, calcium flux | Regulator of G-protein signaling 4 (Homo sapiens), P49798 | Fluo-4 calcium flux; active compounds read high; triggered by carbachol at its EC20 | B-score at 10 µM | 310,000 tested, 0.45% active;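 active means B-score, a plate-corrected calcium signal, over three deviations above library mean, with baseline fluorescence within five deviations of library mean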;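 further: RGS4 expression induced by doxycycline in cells with stable M3 receptor; B-score is computed from the integrated fluorescence ratio over baseline after carbachol; higher B-score means a larger calcium signal and so more RGS4 inhibition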
Target sequence (P49798 whole entry, looked up): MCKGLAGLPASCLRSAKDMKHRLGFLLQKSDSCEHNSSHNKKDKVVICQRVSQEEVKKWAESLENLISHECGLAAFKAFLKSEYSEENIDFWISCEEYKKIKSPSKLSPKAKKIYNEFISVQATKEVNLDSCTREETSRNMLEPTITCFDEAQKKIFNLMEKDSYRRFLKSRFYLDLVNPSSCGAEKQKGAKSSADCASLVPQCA
MrgX1 ag: agonists of human MrgX1 receptor, primary screen, HEK293 cells, Fluo-4 calcium flux; B-score at 10 µM; Mas-related G-protein coupled receptor member X1 (Homo sapiens), Q96LB2; Fluo-4 calcium fluorescence, agonist mode; active compounds read high; 310,000 tested, 0.44% active;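 active means calcium response B-score plate-corrected fluorescence ratio at least 3 library SD, with starting fluorescence B-score inside 5 SD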
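System – MrgX1-expressing HEK293 cells · Incubation – cells plated overnight, dye loaded 0.5 h 37 °C, 0.5 h room temperature · Technique – kinetic Fluo-4 NW fluorescence of intracellular calcium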
MrgX1 allo act: positive allosteric modulators of MrgX1, primary screen, HEK293 cells, Fluo-4 calcium flux; Mas-related G-protein coupled receptor member X1 (Homo sapiens), Q96LB2; FDSS; active compounds read high; B-score at 10 µM; 310,000 tested, 0.63% active; AID 588675, 2011;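 active means plate-corrected calcium response at least 3 library SD above typical, normal starting fluorescence, not activating the receptor alone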;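 further: compound read alongside a low EC10 to EC30 dose of BAM8-22 agonist; peak minus trough fluorescence over baseline measured at the second addition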
MrgX1 antag conf: MrgX1 receptor antagonists, duplicate retest, confirmation, HEK293 cells, Fluo-4 calcium flux | shares compounds with MrgX1 antagonist | BAM8-22 calcium flux; active compounds read low | remaining BAM8-22 calcium response % of control (active compounds read low), % at 10 µM | 2,300 tested, 19% active | AID 602420, 2012;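 active means remaining agonist calcium response no higher than 100% minus 3 SD of agonist-only control wells, with starting fluorescence near control levels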;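 further: agonist BAM8-22 given at a near maximal EC90 to ECmax level; peak minus minimum fluorescence divided by baseline after agonist addition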
HEK293 Ca flux: nonspecific calcium signal in parental HEK293, confirmation, counter-screen for MrgX1 antagonist project, parental HEK293 cells, Fluo-4 calcium flux | shares compounds with MrgX1 antagonist | Fluo-4 calcium fluorescence, FDSS | fluorescence ratio F(max-min)/F0 at 10 µM | 4,000 tested, 2% active | AID 624111, 2012;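 active means duplicate-averaged calcium fluorescence ratio at least three times the standard deviation of buffer wells, a nonspecific response in parental cells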
HEK293 Ca counter: calcium response in parental HEK293 cells, primary screen, counter-screen for MrgX1 allosteric activator project, cell-based, Fluo-4 calcium flux, duplicate | shares compounds with MrgX1 antagonist | AID 624114, 2012 | fluorescence ratio F(max-min)/F0 at 10 µM | Fluo-4 fluorescence ratio; active compounds read high | 4,000 tested, 0.4% active;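 active means calcium fluorescence ratio, averaged over duplicates, at least 3 SD of the buffer-well ratio, meaning a nonspecific response in receptor-free cells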;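 further: untransfected parental HEK293 lacking MrgX1 used as counterscreen for MrgX1 allosteric activators; fluorescence change taken during the second addition on a kinetic imager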
HEK293 Ca cntr2: calcium response in parental HEK293 cells, primary screen, counter-screen for MrgX1 agonist project, cell-based, Fluo-4 calcium flux, duplicate, agonist mode. 4,000 tested, 8.7% active. Fluo-4 calcium fluorescence (FDSS); active compounds read high. shares compounds with MrgX1 antagonist. AID 624115, 2012. fluorescence ratio F(max-min)/F0 at 10 µM;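 active means calcium fluorescence ratio at least three times the spread of buffer wells, meaning a non-specific response in parental cells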
Of the large screens only hits and unclear results are named; the others gave an inactive call (follow-up assays come after a bar, where shown). In the library only some 3.5% were active in any assay of this set; here they are far more common.

O=C(Cn1cc2c(n1)CCCC2)N1CCOCC1	MrgX1 antagonist -5.4 | MrgX1 antag conf inactive | HEK293 Ca flux inactive | HEK293 Ca counter inactive | HEK293 Ca cntr2 inactive
C=CCOc1ccc(CNc2ccc3[nH]c(=O)[nH]c3c2)cc1	none
Cc1cccc2cc3c(N)c(C(=O)N4CCc5ccccc54)sc3nc12	MrgX1 antagonist -8.4 | MrgX1 antag conf inactive | HEK293 Ca flux 0.48 | HEK293 Ca counter inactive | HEK293 Ca cntr2 59
CCOc1ccc2oc(=O)cc(CN3CCOCC3)c2c1	MrgX1 antagonist -7.3 | MrgX1 antag conf inactive | HEK293 Ca flux inactive | HEK293 Ca counter inactive | HEK293 Ca cntr2 inactive
O=C(CCc1ccccc1)Nc1cc(C(F)(F)F)ccc1Cl	MrgX1 antagonist -4.5 | MrgX1 antag conf inactive | HEK293 Ca flux inactive | HEK293 Ca counter inactive | HEK293 Ca cntr2 inactive
CCN1CCN(C(=S)Nc2ccc3nc(N4CCN(CC)CC4)cc(C)c3c2)CC1	MrgX1 antagonist -4.95 | MrgX1 antag conf inactive | HEK293 Ca flux inactive | HEK293 Ca counter inactive | HEK293 Ca cntr2 inactive
CS(=O)(=O)N1CCCC(C(=O)NCc2ccco2)C1 (stereo not drawn)	MrgX1 antagonist -5.1 | MrgX1 antag conf inactive | HEK293 Ca flux inactive | HEK293 Ca counter inactive | HEK293 Ca cntr2 inactive
Oc1ccc(C=Nc2ccc(N3CCOCC3)cc2)c(O)c1	none
O=C(NCc1cccc(Cl)c1)c1cc(=O)[nH]c2ccccc12	none
CCCOc1ccc(/C=C/c2[nH]c(=O)[nH]c(=O)c2[N+](=O)[O-])cc1OCC	none
O=C(CS(=O)(=O)c1c[nH]c2ccccc12)NC1CCCCC1	MrgX1 antagonist -10 | MrgX1 antag conf inactive | HEK293 Ca flux inactive | HEK293 Ca counter inactive | HEK293 Ca cntr2 inactive
O=C(NC1CCCN(c2ccc(C(F)(F)F)cn2)C1)c1ccnc(Cl)c1 (stereo not drawn)	MrgX1 antagonist -4.9 | MrgX1 antag conf 84% | HEK293 Ca flux inactive | HEK293 Ca counter inactive | HEK293 Ca cntr2 inactive
Cc1ccc(C)c(OC(=O)c2cccc(S(=O)(=O)N3CCN(C)CC3)c2)c1	none
CCOC(=O)c1c(-c2ccc(C)cc2)csc1NC1=NS(=O)(=O)c2ccccc21	MrgX1 antagonist -6.8 | MrgX1 antag conf inactive | HEK293 Ca flux inactive | HEK293 Ca counter inactive | HEK293 Ca cntr2 inactive
FC(F)(F)c1nc(-c2ccncc2)ncc1-c1nnnn1-c1ccccc1	none
COc1cc(/C=C2\C(=O)NN(c3ccccc3)C2=O)ccc1OCC(N)=O	none
O=C(NC1CCCC1)C(c1ccc(Cl)cc1)N1CCc2ccccc21 (stereo not drawn)	MrgX1 antagonist -4.8 | MrgX1 antag conf inactive | HEK293 Ca flux inactive | HEK293 Ca counter inactive | HEK293 Ca cntr2 inactive
O=C(Nc1ccc(C(=O)N2CCCCC2)cc1)c1ccccc1Br	MrgX1 antagonist -5.6 | MrgX1 antag conf inactive | HEK293 Ca flux inactive | HEK293 Ca counter inactive | HEK293 Ca cntr2 inactive
CCCc1cc(-c2ccc3c(c2)COc2c4ccccc4nn2-3)on1	none
CC(Sc1ccccc1)C(=O)NCC1COc2ccccc2O1 (stereo not drawn)	none
Cn1c(=O)c2c(SCC(=O)N3CCCC3)nc(-c3ccccc3)nc2n(C)c1=O	MrgX1 antagonist -6 | MrgX1 antag conf inactive | HEK293 Ca flux inactive | HEK293 Ca counter inactive | HEK293 Ca cntr2 inactive
Cc1cccc(-c2nc3c(c(=O)c4ccccc4n3C)c(=O)n2-c2ccccc2)c1	none
